Measured values as given in ChEMBL document CHEMBL5357066, “Development of Novel Membrane Disrupting Lipoguanidine Compounds Sensitizing Gram-Negative Bacteria to Antibiotics” (ACS Med Chem Lett, 2024).
In brackets after ≈: the same amount, converted by molar mass.

Experiments:
Pseudomonas aeruginosa [1] = assay: Antibacterial activity against Pseudomonas aeruginosa NCTC 13437 assessed as bacterial growth inhibition incubated for overnight by microbroth dilution method; assay type: functional
In short: (§1)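 Broth microdilution in Tryptic Soy Broth. DMSO stocks were diluted in TSB as 2-fold series. Overnight TSB cultures were back-diluted to OD 0.01 and mixed 1:1 with compound. Incubation was overnight at 37 °C. MIC was the lowest concentration without visible growth (<0.1 OD600). DMSO vehicle was checked at equivalent concentrations.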

Staphylococcus aureus [2] = assay: Antibacterial activity against methicillin sensitive Staphylococcus aureus ATCC 9144 assessed as bacterial growth inhibition incubated for overnight by microbroth dilution method; assay type: functional
In short: (§2)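 Microbroth dilution in Tryptic Soy Broth. DMSO stocks were diluted in TSB as 2-fold series. Overnight TSB cultures were back-diluted to OD 0.01 and mixed 1:1 with compound. Incubation was overnight at 37 °C. MIC is the lowest concentration with no visible growth (<0.1 OD600). DMSO at equivalent concentrations was checked.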

Staphylococcus aureus [3] = assay: Antibacterial activity against methicillin resistant Staphylococcus aureus NCTC 13616 assessed as bacterial growth inhibition incubated for overnight by microbroth dilution method; assay type: functional; in short: as §2
Staphylococcus aureus [4] = assay: Antibacterial activity against methicillin resistant Staphylococcus aureus USA 300 assessed as bacterial growth inhibition incubated for overnight by microbroth dilution method; assay type: functional; in short: as §2
Enterococcus faecalis [5] = assay: Antibacterial activity against vancomycin resistant Enterococcus faecalis NCTC 12201 assessed as bacterial growth inhibition incubated for overnight by microbroth dilution method; assay type: functional; in short: as §2
Enterococcus faecium = assay: Antibacterial activity against vancomycin resistant Enterococcus faecium NCTC 12204 assessed as bacterial growth inhibition incubated for overnight by microbroth dilution method; assay type: functional; in short: as §2
Acinetobacter baumannii [6] = assay: Antibacterial activity against Acinetobacter baumannii AYE assessed as bacterial growth inhibition incubated for overnight by microbroth dilution method; assay type: functional; in short: as §1
Acinetobacter baumannii [7] = assay: Antibacterial activity against Acinetobacter baumannii ATCC 17978 assessed as bacterial growth inhibition incubated for overnight by microbroth dilution method; assay type: functional; in short: as §1
Pseudomonas aeruginosa [8] = assay: Antibacterial activity against Pseudomonas aeruginosa PAO1 assessed as bacterial growth inhibition incubated for overnight by microbroth dilution method; assay type: functional; in short: as §1
Escherichia coli [9] = assay: Antibacterial activity against Escherichia coli NCTC 12923 assessed as bacterial growth inhibition incubated for overnight by microbroth dilution method; assay type: functional; in short: as §1
Klebsiella pneumoniae [10] = assay: Synergistic antibacterial activity against Klebsiella pneumoniae NCTC 13368 assessed as rifampicin MIC at <=0.25 times MIC incubated for overnight by microbroth dilution checkerboard assay; assay type: functional
In short: (§3)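 Checkerboard microdilution under MIC conditions (TSB, overnight, 37 °C). Two-fold series of each agent were combined on one plate before bacteria were added, and single-agent MICs were measured on the same plate. FIC = sum of combination MIC/alone MIC for each agent, taken from the most synergistic well. Three independent repeats, mean ± SD. ≤0.5 was taken as strong synergy and 0.5–<1 as weak.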

Klebsiella pneumoniae [11] = assay: Synergistic antibacterial activity against […] Klebsiella pneumoniae M6 assessed as rifampicin MIC at <=0.25 times MIC incubated for overnight by microbroth dilution checkerboard assay; assay type: functional
In short: (§4)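 Checkerboard run under the MIC conditions (TSB, overnight, 37 °C). Antibiotic and lipoguanidine 2-fold series were combined on one plate before bacteria were added. Growth/no-growth was scored as for the MIC (<0.1 OD600). Single-agent MICs were measured on the same plates. Three independent repeats were done.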

Acinetobacter baumannii [12] = assay: Synergistic antibacterial activity against Acinetobacter baumannii AYE assessed as rifampicin MIC at <=0.25 times MIC incubated for overnight by microbroth dilution checkerboard assay; assay type: functional; in short: as §3
Acinetobacter baumannii [13] = assay: Synergistic antibacterial activity against Acinetobacter baumannii ATCC 17978 assessed as rifampicin MIC at <=0.25 times MIC incubated for overnight by microbroth dilution checkerboard assay; assay type: functional; in short: as §3
Pseudomonas aeruginosa [14] = assay: Synergistic antibacterial activity against Pseudomonas aeruginosa PAO1 assessed as rifampicin MIC at <=0.25 times MIC incubated for overnight by microbroth dilution checkerboard assay; assay type: functional
In short: (§5)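 Checkerboard microdilution in Tryptic Soy Broth, run like the MIC assay. Overnight TSB cultures were back-diluted to OD 0.01 and added 1:1 to the combined two-fold series of both agents, then incubated overnight at 37 °C. Growth/no-growth was called at <0.1 OD600. MICs alone were read on the same plates. FIC index came from the most synergistic well; three independent repeats, mean ± SD.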

Pseudomonas aeruginosa [15] = assay: Synergistic antibacterial activity against Pseudomonas aeruginosa NCTC 13437 assessed as rifampicin MIC at <=0.25 times MIC incubated for overnight by microbroth dilution checkerboard assay; assay type: functional; in short: as §5
Escherichia coli [16] = assay: Synergistic antibacterial activity against Escherichia coli NCTC 12923 assessed as rifampicin MIC at <=0.25 times MIC incubated for overnight by microbroth dilution checkerboard assay; assay type: functional; in short: as §3
Staphylococcus aureus [17] = assay: Antibacterial activity against methicillin sensitive Staphylococcus aureus 1199B assessed as bacterial growth inhibition incubated for overnight by microbroth dilution method; assay type: functional; in short: as §2
Klebsiella pneumoniae [18] = assay: Synergistic antibacterial activity against Klebsiella pneumoniae NCTC 13368 assessed as bacterial growth inhibition incubated for overnight in presence of PBMN by microbroth dilution method relative to control; assay type: functional
In short: (§6)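 Adapted broth microdilution in TSB. The test compound was in a 2-fold dilution series, with PMBN added at a fixed 30 µg/mL. Bacteria at OD 0.02 were added, and plates were incubated overnight at 37 °C. Growth/no growth was read as for the MIC (<0.1 OD600).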

Klebsiella pneumoniae [19] = assay: Synergistic antibacterial activity against Klebsiella pneumoniae M6 assessed as bacterial growth inhibition incubated for overnight in presence of PBMN by microbroth dilution method relative to control; assay type: functional; in short: as §6
Acinetobacter baumannii [20] = assay: Synergistic antibacterial activity against Acinetobacter baumannii AYE assessed as bacterial growth inhibition incubated for overnight in presence of PBMN by microbroth dilution method relative to control; assay type: functional; in short: as §6
Acinetobacter baumannii [21] = assay: Synergistic antibacterial activity against Acinetobacter baumannii ATCC 17978 assessed as bacterial growth inhibition incubated for overnight in presence of PBMN by microbroth dilution method relative to control; assay type: functional; in short: as §6
Pseudomonas aeruginosa [22] = assay: Synergistic antibacterial activity against Pseudomonas aeruginosa PAO1 assessed as bacterial growth inhibition incubated for overnight in presence of […] by microbroth dilution method relative to control; assay type: functional
In short: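 Fixed-concentration combination MIC in TSB. The first agent was set in a two-fold dilution series (100 µL/well), then 50 µL/well of the second agent at a fixed concentration was added; PMBN was fixed at 30 µg/mL. Bacteria at OD 0.02 (50 µL) went into 150 µL of compounds, overnight at 37 °C. MIC was the lowest concentration without visible growth (<0.1 OD600).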

Pseudomonas aeruginosa [23] = assay: Synergistic antibacterial activity against Pseudomonas aeruginosa NCTC 13437 assessed as bacterial growth inhibition incubated for overnight in presence of PBMN by microbroth dilution method relative to control; assay type: functional; in short: as §6
Escherichia coli [24] = assay: Synergistic antibacterial activity against Escherichia coli NCTC 12923 assessed as bacterial growth inhibition incubated for overnight in presence of PBMN by microbroth dilution method relative to control; assay type: functional; in short: as §6
Klebsiella pneumoniae [25] = assay: Synergistic antibacterial activity against Klebsiella pneumoniae NCTC 13368 assessed as fold change in rifampicin MIC at <=0.25 times MIC incubated for overnight by microbroth dilution checkerboard assay relative to rifampicin alone; assay type: functional; in short: as §4
Acinetobacter baumannii [26] = assay: Synergistic antibacterial activity against Acinetobacter baumannii AYE assessed as fold change in rifampicin MIC at <=0.25 times MIC incubated for overnight by microbroth dilution checkerboard assay relative to rifampicin alone; assay type: functional; in short: as §3
Acinetobacter baumannii [27] = assay: Synergistic antibacterial activity against Acinetobacter baumannii ATCC 17978 assessed as fold change in rifampicin MIC at <=0.25 times MIC incubated for overnight by microbroth dilution checkerboard assay relative to rifampicin alone; assay type: functional; in short: as §3
Pseudomonas aeruginosa [28] = assay: Synergistic antibacterial activity against Pseudomonas aeruginosa PAO1 assessed as fold change in rifampicin MIC at <=0.25 times MIC incubated for overnight by microbroth dilution checkerboard assay relative to rifampicin alone; assay type: functional; in short: as §5
Pseudomonas aeruginosa [29] = assay: Synergistic antibacterial activity against Pseudomonas aeruginosa NCTC 13437 assessed as fold change in rifampicin MIC at <=0.25 times MIC incubated for overnight by microbroth dilution checkerboard assay relative to rifampicin alone; assay type: functional; in short: as §5
Escherichia coli [30] = assay: Synergistic antibacterial activity against Escherichia coli NCTC 12923 assessed as fold change in rifampicin MIC at <=0.25 times MIC incubated for overnight by microbroth dilution checkerboard assay relative to rifampicin alone; assay type: functional; in short: as §3
Klebsiella pneumoniae [31] = assay: Antibacterial activity against Klebsiella pneumoniae M6 assessed as bacterial growth inhibition incubated for overnight by microbroth dilution method
Klebsiella pneumoniae [32] = assay: Antibacterial activity against ESBL Klebsiella pneumoniae NCTC 13368 assessed as bacterial growth inhibition incubated for overnight by microbroth dilution method
Enterococcus faecalis [33] = assay: Antibacterial activity against vancomycin sensitive Enterococcus faecalis NCTC 775 assessed as bacterial growth inhibition incubated for overnight by microbroth dilution method

CCCCCCCCCCCCCCCCCCNC(=N)NCCCCN
MIC (Pseudomonas aeruginosa [1]): > 128 µg/mL | MIC (Staphylococcus aureus [2]): 8 µg/mL (≈ 20.9 µM) | MIC (Staphylococcus aureus [3]): 4 µg/mL (≈ 10.5 µM) | MIC (Staphylococcus aureus [4]): 2 µg/mL (≈ 5.23 µM) | MIC (Enterococcus faecalis [5]): 2 µg/mL (≈ 5.23 µM) | MIC (Enterococcus faecium): 2 µg/mL (≈ 5.23 µM) | MIC (Acinetobacter baumannii [6]): 128 µg/mL (≈ 334 µM) | MIC (Acinetobacter baumannii [7]): 16 µg/mL (≈ 41.8 µM) | MIC (Pseudomonas aeruginosa [8]): > 128 µg/mL | MIC (Escherichia coli [9]): > 128 µg/mL | MIC (Klebsiella pneumoniae [10]): 16 µg/mL | MIC (Klebsiella pneumoniae [11]): 16 µg/mL | MIC (Acinetobacter baumannii [12]): 2 µg/mL | MIC (Acinetobacter baumannii [13]): ≤ 0.125 µg/mL | MIC (Pseudomonas aeruginosa [14]): 16 µg/mL | MIC (Pseudomonas aeruginosa [15]): 32 µg/mL | MIC (Escherichia coli [16]): 4 µg/mL | MIC (Staphylococcus aureus [17]): 4 µg/mL (≈ 10.5 µM) | inhibition (INH) (Klebsiella pneumoniae [18]): <20% | inhibition (INH) (Klebsiella pneumoniae [19]): <20% | inhibition (INH) (Acinetobacter baumannii [20]): <20% | inhibition (INH) (Acinetobacter baumannii [21]): <20% | inhibition (INH) (Pseudomonas aeruginosa [22]): <20% | inhibition (INH) (Pseudomonas aeruginosa [23]): <20% | inhibition (INH) (Escherichia coli [24]): <20% | fold change (FC) (Klebsiella pneumoniae [25]): 0 | fold change (FC) (Acinetobacter baumannii [26]): >=4 | fold change (FC) (Acinetobacter baumannii [27]): >=4 | fold change (FC) (Pseudomonas aeruginosa [28]): 0 | fold change (FC) (Pseudomonas aeruginosa [29]): 0 | fold change (FC) (Escherichia coli [30]): 0 | MIC (Klebsiella pneumoniae [31]): > 128 µg/mL | MIC (Klebsiella pneumoniae [32]): > 128 µg/mL | MIC (Enterococcus faecalis [33]): 2 µg/mL (≈ 5.23 µM)
